Laboratory results from ChEMBL document CHEMBL1145024, “Unique structure-activity relationship for 4-isoxazolyl-1,4-dihydropyridines” (J Med Chem, 2003).

What was measured:
[1] = Maximum inhibition of L-type calcium channel expressed in HEK tsa-201 cells from Patch Clamp analysis; format: functional, HEK293
Summary of the method: (§1)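 Whole-cell patch clamp on GFP-positive tsa-201 cells transiently co-transfected (calcium phosphate) with α1C, β1b, α2-δ and GFP, then held at 28 °C for 2–4 days. Bath contained 5 mM BaCl2 as the charge carrier (pH 7.2), and pipettes held CsMS/EGTA. Currents were elicited from −80 mV to test potentials. Compound was diluted from a 10 mM DMSO stock and microperfused, and dose–response curves were fitted individually.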

[2] = Inhibition of L-type calcium channel subunits alpha1C, beta1b, and alpha2-delta subunits expressed in Human embryonic kidney tsa-201 cells; format: cell-based; summary of the method: as §1
Homo sapiens = species: Homo sapiens; test: Percent recovery of Human embryonic kidney tsa-201 cells; format: functional

CCOC(=O)C1=C(C)N=C(C)/C(=C(/O)OCC)C1c1c(-c2ccccc2Cl)noc1C (stereo not given) showed a Max inhibition [1] of 70, an IC50 [2] of 9680 nM and a Recovery (Homo sapiens) of 65%.
Compound COC(=O)C1=C(C)N=C(C)/C(=C(/O)OC)C1c1c(-c2ccc(Br)cc2)noc1C (stereo not given) has a Max inhibition [1] of 88, an IC50 [2] of 580 nM and a Recovery (Homo sapiens) of 60%.
With CCOC(=O)C1=C(C)N=C(C)/C(=C(/O)OCC)C1c1c(-c2cc(Cl)ccc2OC)noc1C (stereo not given) the Max inhibition [1] was 33, the IC50 [2] was 6860 nM and the Recovery (Homo sapiens) was 82%.
CCOC(=O)C1=C(C)N=C(C)/C(=C(/O)OCC)C1c1c(C)noc1C (stereo not given) showed a Max inhibition [1] of 100, an IC50 [2] of 8100 nM and a Recovery (Homo sapiens) of 87%.
For CCOC(=O)C1=C(C)N=C(C)/C(=C(/O)OCC)C1c1c(C)noc1CCc1cccc2ccccc12 (stereo not given), the Max inhibition [1] was 76, the IC50 [2] was 470 nM and the Recovery (Homo sapiens) was 43%.
With COC(=O)C1=C(C)N=C(C)/C(=C(/O)OC)C1c1c(-c2ccc(F)cc2)noc1C (stereo not given) the Max inhibition [1] was 93, the IC50 [2] was 2710 nM and the Recovery (Homo sapiens) was 66%.
Compound CCOC(=O)C1=C(C)N=C(C)/C(=C(/O)OCC)C1c1c(C)noc1CCc1cccc(Br)c1 (stereo not given) has a Max inhibition [1] of 100, an IC50 [2] of 130 nM and a Recovery (Homo sapiens) of 48%.
For CCOC(=O)C1=C(C)N=C(C)/C(=C(/O)OCC)C1c1c(-c2cccc(Cl)c2)noc1C (stereo not given), the Max inhibition [1] was 100, the IC50 [2] was 1980 nM and the Recovery (Homo sapiens) was 65%.
With CCOC(=O)C1=C(C)N=C(C)/C(=C(/O)OCC)C1c1c(-c2ccc(Cl)cc2)noc1C (stereo not given) the Max inhibition [1] was 100 and the Recovery (Homo sapiens) was 77%.
In the case of COC(=O)C1=C(C)N=C(C)/C(=C(/O)OC)C1c1c(-c2ccc(Cl)cc2)noc1C (stereo not given), the Max inhibition [1] is reported as 85, the IC50 [2] is reported as 1740 nM and the Recovery (Homo sapiens) is reported as 64%.
Work on CCOC(=O)C1=C(C)N=C(C)/C(=C(/O)OCC)C1c1c(C)noc1CCc1cccc(OC)c1 (stereo not given) yielded a Max inhibition [1] of 100, an IC50 [2] of 1590 nM and a Recovery (Homo sapiens) of 49%.
In the case of CCOC(=O)C1=C(C)N=C(C)/C(=C(/O)OCC)C1c1c(-c2ccccc2OC)noc1C (stereo not given), the Max inhibition [1] is reported as 55 and the Recovery (Homo sapiens) is reported as 69%.
In the case of CCOC(=O)C1=C(C)N=C(C)/C(=C(/O)OCC)C1c1c(C)noc1CCc1ccc2ccccc2c1 (stereo not given), the Max inhibition [1] is reported as 100, the IC50 [2] is reported as 1180 nM and the Recovery (Homo sapiens) is reported as 41%.
Compound CCOC(=O)C1=C(C)N=C(C)/C(=C(/O)OCC)C1c1c(C)noc1CCc1ccccc1 (stereo not given) has a Max inhibition [1] of 100, an IC50 [2] of 1790 nM and a Recovery (Homo sapiens) of 46%.
